Measurements taken from ChEMBL document CHEMBL1649401, “Synthesis and biophysical evaluation of arylhydrazono-1H-2-indolinones as β-amyloid aggregation inhibitors” (Eur J Med Chem, 2011).
Active and inactive are the calls of the source. No cut-off for these calls is given here.

Assays:
[1] = Inhibition of amyloid beta (1 to 40) aggregation after 2 hrs by thioflavin T based fluorometric assay
[2] = Inhibition of amyloid beta (1 to 40) aggregation at 100 uM after 2 hrs by thioflavin T based fluorometric assay
Procedure, shortened: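 Aβ1-40 (HFIP-treated, lyophilized) at 30 μM in PBS (0.01 M, NaCl 0.1 M, pH 7.4) containing 2% HFIP and 10% DMSO. Incubated with inhibitor in triplicate, 2 h at 25 °C. Sample mixed with 25 μM ThT in 0.025 M phosphate pH 6.0, read at ex 440/em 485 nm. % inhibition = 100 − [(Fi − Fb)/F0]×100. Screen at 100 μM.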

[3] = Inhibition of amyloid beta (1 to 40) aggregation assessed as effect on extension of beta-sheet content at 5 uM after 2 days by CD spectroscopy assay
Procedure, shortened: (§1)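 Samples as for TEM: 50 μM Aβ1-40, 0.217 M phosphate pH 8.0, 10% ethanol, 37 °C incubation, aliquots removed over time. Spectra 195–250 nm, 0.1 cm cell, room temperature, 0.1 nm steps, 4 nm bandwidth. Buffer/ethanol (± compound) blank subtracted. Absolute 215 nm ellipticity plotted vs incubation time.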

[4] = Inhibition of amyloid beta (1 to 40) aggregation assessed as reduction of exponential phase of thioflavin T fluorescence curve at 5 uM after 3 to 4 days
Procedure, shortened: (§2)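 Aβ1-40 (50 μM) incubated alone or with compound in 0.217 M phosphate pH 8.0, 10% ethanol, 37 °C. Aliquots taken at time points over several days and analyzed by ThT fluorescence. Values expressed as percentage of the plateau fluorescence of free aggregation.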

[5] = Inhibition of amyloid beta (1 to 40) aggregation assessed as formation of long and curly fibrils at 5 uM after 7 days by transmission electron microscopic analysis
[6] = Solubility of the compound in aqueous buffer; type: physicochemical
[7] = Inhibition of amyloid beta (1 to 40) aggregation assessed as effect on extension of beta-sheet content at 5 uM up to 8 days by CD spectroscopy assay; procedure, shortened: as §1
[8] = Inhibition of amyloid beta (1 to 40) aggregation assessed as loss of stable random coil arrangement of peptide up to 100 uM after up to 8 days by CD spectroscopy assay; procedure, shortened: as §1
[9] = Inhibition of amyloid beta (1 to 40) aggregation assessed as inhibition of extended fibrils formation at 5 uM after 7 days by transmission electron microscopic analysis
[10] = Inhibition of amyloid beta (1 to 40) aggregation assessed as reduction of autocorrelation function particles size at 5 uM after 3 days by dynamic light-scattering analysis
Procedure, shortened: (§3)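 Dynamic light scattering at a 173° backscatter angle with a 633 nm laser, cell held at 37 °C. z-averaged hydrodynamic diameter obtained by second-order cumulant analysis and the Stokes–Einstein equation.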

[11] = Inhibition of amyloid beta (1 to 40) aggregation assessed as reduction of exponential phase of thioflavin T fluorescence curve at 25 uM after 3 to 4 days; procedure, shortened: as §2
[12] = Inhibition of amyloid beta (1 to 40) aggregation assessed as reduction of exponential phase of thioflavin T fluorescence curve at 100 uM after 3 to 4 days; procedure, shortened: as §2
[13] = Inhibition of amyloid beta (1 to 40) aggregation assessed as loss of beta-sheet structure up to 100 uM after up to 8 days by CD spectroscopy assay; procedure, shortened: as §1
[14] = Inhibition of amyloid beta (1 to 40) aggregation assessed as delay in formation of fibrils at 5 uM after 12 hrs by dynamic light-scattering analysis; procedure, shortened: as §3

Row | Structure (SMILES) | IC50 [1] [µM] | inhibition [2] [%] | further results
1 | COc1ccc2c(c1)/C(=N/Nc1ccc(C(C)(C)C)cc1)C(=O)N2 | 15 |  | 
2 | COc1cc2c(cc1OC)/C(=N/Nc1ccccc1)C(=O)N2 |  | 68 | 
3 | O=C1Nc2ccccc2/C1=N/Nc1cccc([N+](=O)[O-])c1 |  | 29 | 
4 | COc1ccc(N/N=C2\C(=O)Nc3ccc(OC)cc32)cc1 | 3.7 |  | 
5 | Oc1[nH]c2ccccc2c1/N=N/c1ccccc1 |  | 61 | 
6 | COc1ccc(N/N=C2\C(=O)Nc3ccccc32)cc1 | 13 |  | 
7 | COc1ccc2c(c1)/C(=N/Nc1ccc(OCc3ccccc3)cc1)C(=O)N2 |  | 20 | 
8 | COc1cc2c(cc1OC)/C(=N/Nc1cccc(Cl)c1)C(=O)N2 | 17 |  | 
9 | COc1cc2c(cc1OC)/C(=N/Nc1ccc(C(C)C)cc1)C(=O)N2 | 4.4 |  | 
10 | O=C1Nc2ccccc2/C1=N/Nc1ccc(OC(F)(F)F)cc1 |  | 57 | 
11 | COc1ccc2c(c1)/C(=N/Nc1cccc(Cl)c1)C(=O)N2 |  | 72 | 
12 | O=C1Nc2ccc(Br)cc2/C1=N/Nc1ccc(Cl)cc1 |  | 63 | 
13 | CC(C)c1ccc(N/N=C2\C(=O)Nc3cc(O)c(O)cc32)cc1 | 1.6 |  | 
14 | O=C1Nc2ccccc2/C1=N/Nc1cccc(Cl)c1 |  | 39 | 
15 | O=C1Nc2ccc(O)cc2/C1=N/Nc1cccc(Cl)c1 | 18 |  | 
16 | O=C1Nc2ccc([N+](=O)[O-])cc2/C1=N/Nc1ccc(Cl)cc1 |  | 12 | 
17 | O=C1Nc2ccccc2/C1=N/Nc1ccc(O)cc1 | 9.3 |  | 
18 | O=C1Nc2cc(O)c(O)cc2/C1=N/Nc1ccc(O)cc1 | 24 |  | 
19 | COc1cc2c(cc1OC)/C(=N/Nc1ccc(Cl)cc1)C(=O)N2 |  | 71 | 
20 | O=C1Nc2ccc(O)cc2/C1=N/Nc1ccc(O)cc1 |  | 61 | 
21 | COc1ccc(N/N=C2\C(=O)Nc3cc(OC)c(OC)cc32)cc1 | 22 |  | 
22 | CC(C)c1ccc(N/N=C2\C(=O)Nc3ccc(O)cc32)cc1 | 21 |  | 

Row | Structure (SMILES) | IC50 [1] [µM] | inhibition [2] [%] | further results
23 | O=C1Nc2cc(O)c(O)cc2/C1=N/Nc1cccc(Cl)c1 | 1.1 |  | inhibition [3]: inactive; inhibition [4]: Active; inhibition [5]: Active; solubility [6]: soluble; inhibition [7]: Active; inhibition [8]: Active; inhibition [9]: Active; inhibition [10]: inactive; inhibition [11]: Active; inhibition [12]: Active; inhibition [13]: Active; inhibition [14]: Active
24 | O=C1Nc2ccccc2/C1=N/Nc1ccccc1Cl |  | 44 | 
25 | O=C1Nc2ccccc2/C1=N/Nc1ccc(Cl)cc1 |  | 24 | 
26 | O=C1Nc2ccc([N+](=O)[O-])cc2/C1=N/Nc1ccccc1 |  | 0 | 
27 | COc1ccc2c(c1)NC(=O)/C2=N\Nc1ccc(C(C)C)cc1 | 7.1 |  | 
28 | O=C1Nc2cc(Cl)c(F)cc2/C1=N/Nc1ccc(Cl)cc1 |  | 28 | 
29 | COc1cc2c(cc1OC)/C(=N/Nc1ccccc1Cl)C(=O)N2 |  | 68 | 
30 | O=C1Nc2cc(O)c(O)cc2/C1=N/Nc1ccccc1Cl | 11 |  | 
31 | COc1ccc2[nH]c(O)c(/N=N/c3ccccc3)c2c1 |  | 52 | 
32 | COc1ccc2c(c1)/C(=N/Nc1ccc(C(C)C)cc1)C(=O)N2 | 0.4 |  | 
33 | COc1ccc2c(c1)NC(=O)/C2=N\Nc1ccccc1 | 5.8 |  | 
34 | O=C1Nc2ccc(O)cc2/C1=N/Nc1ccccc1 |  | 62 | 
35 | COc1ccc2c(c1)/C(=N/Nc1cccc(OCc3ccccc3)c1)C(=O)N2 |  | 44 | 
36 | COc1ccc2c(c1)/C(=N/Nc1ccc(C)cc1)C(=O)N2 |  | 29 | 
37 | COc1ccc2c(c1)/C(=N/Nc1cccc(C(C)(C)C)c1)C(=O)N2 |  | 56 | 
38 | O=C1Nc2cc(O)c(O)cc2/C1=N/Nc1ccc(Cl)cc1 | 17 |  | 
39 | O=C1Nc2cc(O)ccc2/C1=N/Nc1ccccc1 | 22 |  | 
40 | CC(C)c1ccc(N/N=C2\C(=O)Nc3cc(O)ccc32)cc1 | 6 |  | 
41 | O=C1Nc2ccccc2/C1=N/Nc1cccc(F)c1 |  | 52 | 
42 | CC(C)c1ccc(N/N=C2\C(=O)Nc3ccccc32)cc1 |  | 64 | 
43 | O=C1Nc2cc(O)c(O)cc2/C1=N/Nc1ccccc1 | 4.3 |  | 
44 | COc1ccc2c(c1)/C(=N/Nc1ccc(Cl)cc1)C(=O)N2 |  | 43 | 
